Results published in ChEMBL document CHEMBL5647691, “CDKN2A/p16 Loss Implicates CDK4 as a Therapeutic Target in Imatinib-Resistant Dermatofibrosarcoma Protuberans” (Mol Cancer Ther, 2015).
The source made the active and inactive calls. No cut-off for these calls is given here.

What was measured:
[1] = Antiproliferative activity against human Imatinib-resistant DFSP105 cells assessed as cell growth inhibition incubated for 48 hrs by BrdU cell proliferation assay; type: functional
How it was run: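 DFSP105 cells (IMDM, 15% FBS, passages 10-30) seeded at 2500/well; drug added in fresh medium 24 h after plating, 48 h exposure, BrdU added for final 24 h. Proliferation read by BrdU chemiluminescent ELISA; GI50 = 50% growth inhibition concentration.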

[2] = molecular target: Platelet-derived growth factor receptor beta (Homo sapiens) (UniProt P09619); details: Imatinib-resistant DFSP105 cell, dose 500.0 nM
Sequence of Platelet-derived growth factor receptor beta (Homo sapiens) (P09619 whole entry): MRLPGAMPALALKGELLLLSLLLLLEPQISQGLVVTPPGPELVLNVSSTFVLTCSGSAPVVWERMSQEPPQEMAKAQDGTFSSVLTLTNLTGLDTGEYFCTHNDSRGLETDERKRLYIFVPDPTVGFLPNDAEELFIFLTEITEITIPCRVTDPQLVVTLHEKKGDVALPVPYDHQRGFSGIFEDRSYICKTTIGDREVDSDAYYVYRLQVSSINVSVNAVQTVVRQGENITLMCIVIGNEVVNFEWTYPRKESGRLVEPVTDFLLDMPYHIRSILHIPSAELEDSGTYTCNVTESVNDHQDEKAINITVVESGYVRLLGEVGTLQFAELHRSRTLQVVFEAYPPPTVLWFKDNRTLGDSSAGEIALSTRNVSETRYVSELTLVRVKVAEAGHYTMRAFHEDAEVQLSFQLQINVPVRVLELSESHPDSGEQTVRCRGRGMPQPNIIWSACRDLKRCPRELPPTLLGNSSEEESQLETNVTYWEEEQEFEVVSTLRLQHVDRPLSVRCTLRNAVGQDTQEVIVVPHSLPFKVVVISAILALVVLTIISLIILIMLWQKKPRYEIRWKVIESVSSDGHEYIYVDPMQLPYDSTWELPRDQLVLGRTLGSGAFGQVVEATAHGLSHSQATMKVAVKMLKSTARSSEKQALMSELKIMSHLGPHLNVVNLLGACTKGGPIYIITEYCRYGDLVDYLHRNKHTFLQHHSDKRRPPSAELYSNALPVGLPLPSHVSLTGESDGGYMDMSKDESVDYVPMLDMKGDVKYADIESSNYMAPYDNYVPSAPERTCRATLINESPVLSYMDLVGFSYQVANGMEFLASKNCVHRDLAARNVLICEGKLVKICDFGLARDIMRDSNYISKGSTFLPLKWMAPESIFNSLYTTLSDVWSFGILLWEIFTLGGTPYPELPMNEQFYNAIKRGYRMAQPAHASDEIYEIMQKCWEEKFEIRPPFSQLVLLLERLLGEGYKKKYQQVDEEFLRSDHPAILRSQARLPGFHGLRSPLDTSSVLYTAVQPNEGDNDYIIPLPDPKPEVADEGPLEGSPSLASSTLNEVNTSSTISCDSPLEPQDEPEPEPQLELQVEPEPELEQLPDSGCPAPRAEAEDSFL

[3] = tested on: Imatinib-resistant DFSP105 cell; test: Antitumor activity against human Imatinib-resistant DFSP105 cells xenografted in athymic nude mouse assessed as tumor cell density at 75 mg/kg,po daily for 5 weeks by immunohistochemistry analysis; type: functional, organism-based
How it was run: (§1)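 Athymic nude mice given 2 million DFSP105 cells s.c. in Matrigel; after ~5 weeks tumor establishment, daily gavage (imatinib 75 mg/kg in water; PD-0332991 150 mg/kg in HCl/Cremophor EL/PEG 300/acetate pH 4.6 vehicle) for 5 weeks. BrdU i.p. 2 h before CO2 euthanasia; resected tumors examined histologically for cell density and BrdU-positive nuclei.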

[4] = Toxicity in athymic nude mouse xenografted with human Imatinib-resistant DFSP105 cells assessed as body weight loss at 75 mg/kg,po daily for 5 weeks; type: organism-based; details: in vivo, 840 h
How it was run: (§2)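 S.c. DFSP105 xenografts (2 million cells in Matrigel) in athymic nude mice, treated after ~5 weeks establishment with daily gavage: imatinib 75 mg/kg in water or PD-0332991 150 mg/kg in HCl/Cremophor EL/PEG 300/acetate pH 4.6 vehicle, versus untreated, for 5 weeks. Tumor volume and body weight monitored weekly; mean ± SE.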

[5] = tested on: Imatinib-resistant DFSP105 cell; test: Antitumor activity against human Imatinib-resistant DFSP105 cells xenografted in athymic nude mouse assessed as tumor growth inhibition by measuring tumor size at 75 mg/kg,po daily for 5 weeks; type: functional, organism-based; how it was run: as §2
[6] = molecular target: T1, Retinoblastoma-associated protein (Homo sapiens) (UniProt P06400); test: Inhibition of RB1 phosphorylation at S811 residue in human Imatinib-resistant DFSP105 cells at […] incubated for 24 hrs by Western blot analysis; type: cell-based; details: Imatinib-resistant DFSP105 cell
T1 sequence (whole entry): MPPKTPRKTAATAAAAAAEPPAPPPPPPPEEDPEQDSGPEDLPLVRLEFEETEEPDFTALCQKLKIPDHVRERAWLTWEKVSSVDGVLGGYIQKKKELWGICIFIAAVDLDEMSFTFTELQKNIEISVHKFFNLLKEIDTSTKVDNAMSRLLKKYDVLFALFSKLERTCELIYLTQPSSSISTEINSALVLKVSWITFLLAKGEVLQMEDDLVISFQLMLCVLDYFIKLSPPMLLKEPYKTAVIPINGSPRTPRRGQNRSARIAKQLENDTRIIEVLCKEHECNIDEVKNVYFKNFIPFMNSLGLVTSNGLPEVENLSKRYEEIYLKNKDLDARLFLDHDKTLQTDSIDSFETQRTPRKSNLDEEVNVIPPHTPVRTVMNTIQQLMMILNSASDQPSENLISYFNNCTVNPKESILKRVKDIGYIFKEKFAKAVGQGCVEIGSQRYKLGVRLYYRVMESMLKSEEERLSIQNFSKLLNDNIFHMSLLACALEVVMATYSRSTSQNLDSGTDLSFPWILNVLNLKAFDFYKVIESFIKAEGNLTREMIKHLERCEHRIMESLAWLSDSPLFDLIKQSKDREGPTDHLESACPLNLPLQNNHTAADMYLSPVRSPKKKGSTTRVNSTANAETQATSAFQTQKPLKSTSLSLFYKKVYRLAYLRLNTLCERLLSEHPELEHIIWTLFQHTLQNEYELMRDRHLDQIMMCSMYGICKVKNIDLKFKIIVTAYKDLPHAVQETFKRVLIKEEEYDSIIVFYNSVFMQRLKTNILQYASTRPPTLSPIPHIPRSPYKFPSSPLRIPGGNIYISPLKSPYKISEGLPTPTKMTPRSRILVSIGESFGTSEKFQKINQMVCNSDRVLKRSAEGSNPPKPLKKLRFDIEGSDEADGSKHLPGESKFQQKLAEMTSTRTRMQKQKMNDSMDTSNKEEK
How it was run: (§3)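 DFSP105 cells treated 24 h with CDK4/6 inhibitor over a dose series; whole-cell lysates cleared 14,000 rpm 30 min 4°C, protein by Bradford, then immunoblotting for phospho-RB1 and cyclin A.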

[7] = tested on: Imatinib-resistant DFSP105 cell; test: Antiproliferative activity against human Imatinib-resistant DFSP105 cells assessed as decrease in Cyclin A expression at […] incubated for 24 hrs by Western blot analysis; type: functional, cell-based; how it was run: as §3
[8] = tested on: Imatinib-resistant DFSP105 cell; test: Antitumor activity against human Imatinib-resistant DFSP105 cells xenografted in athymic nude mouse assessed as tumor cell density at 150 mg/kg,po daily for 5 weeks by immunohistochemistry analysis; type: functional, organism-based; how it was run: as §1
[9] = tested on: Imatinib-resistant DFSP105 cell; test: Antitumor activity against human Imatinib-resistant DFSP105 cells xenografted in athymic nude mouse assessed as decrease in RB1 phosphorylation at S807 residue in tumor at 150 mg/kg,po daily for 5 weeks by Western blot analysis; type: functional, organism-based
How it was run: (§4)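 Nude mice bearing s.c. DFSP105 xenografts (2 million cells in Matrigel, ~5 weeks to establish) dosed daily by gavage at 150 mg/kg in HCl/Cremophor EL/PEG 300/acetate pH 4.6 vehicle for 5 weeks; tumor lysates (homogenized in ice-cold buffer with protease inhibitors) immunoblotted for phospho-RB1.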

[10] = tested on: Imatinib-resistant DFSP105 cell; test: Antitumor activity against human Imatinib-resistant DFSP105 cells xenografted in athymic nude mouse assessed as tumor growth inhibition by measuring tumor size at 150 mg/kg,po daily for 5 weeks; type: functional, organism-based; how it was run: as §2
[11] = Toxicity in athymic nude mouse xenografted with human Imatinib-resistant DFSP105 cells assessed as body weight loss at 150 mg/kg,po daily for 5 weeks; type: organism-based; details: in vivo, 840 h; how it was run: as §2
[12] = molecular target: T1, Retinoblastoma-associated protein (Homo sapiens); test: Inhibition of RB1 phosphorylation at S795 residue in human Imatinib-resistant DFSP105 cells at […] incubated for 24 hrs by Western blot analysis; type: cell-based; details: Imatinib-resistant DFSP105 cell; how it was run: as §3
[13] = tested on: Imatinib-resistant DFSP105 cell; test: Antitumor activity against human Imatinib-resistant DFSP105 cells xenografted in athymic nude mouse assessed as decrease in RB1 phosphorylation at S795 residue in tumor at 150 mg/kg,po daily for 5 weeks by Western blot analysis; type: functional, organism-based; how it was run: as §4
[14] = molecular target: T1, Retinoblastoma-associated protein (Homo sapiens); test: Inhibition of RB1 phosphorylation at S807 residue in human Imatinib-resistant DFSP105 cells at […] incubated for 24 hrs by Western blot analysis; type: cell-based; details: Imatinib-resistant DFSP105 cell; how it was run: as §3

inhibition [2] | inhibition [6] | inhibition [12] | inhibition [14] | SMILES | GI50 [1] | Activity [7] | also measured
– | Active | Active | Active | CC(=O)c1c(C)c2cnc(Nc3ccc(N4CCNCC4)cn3)nc2n(C2CCCC2)c1=O [PALBOCICLIB] | 0.16 µM | Active | Activity [8]: inactive; Activity [9]: Active; Activity [10]: Active; Activity [11]: Non-Toxic; Activity [13]: Active
– | Active | Active | Active | CN(C)C(=O)c1cc2cnc(Nc3ccc(N4CCNCC4)cn3)nc2n1C1CCCC1 [RIBOCICLIB] | 0.276 µM | Active | –
Active | – | – | – | CCN(CC)CCNC(=O)c1c(C)[nH]c(/C=C2\C(=O)Nc3ccc(F)cc32)c1C [SUNITINIB] | > 5 µM | – | –

Continued, compound first:

SMILES | inhibition [2] | inhibition [6] | inhibition [12] | inhibition [14] | GI50 [1] | Activity [7] | also measured
CO[C@H]1C[C@@H]2CC[C@@H](C)[C@@](O)(O2)C(=O)C(=O)N2CCCC[C@H]2C(=O)O[C@H]([C@H](C)C[C@@H]2CC[C@@H](OCCO)[C@H](OC)C2)CC(=O)[C@H](C)/C=C(\C)[C@@H](O)[C@@H](OC)C(=O)[C@H](C)C[C@H](C)/C=C/C=C/C=C/1C [EVEROLIMUS] | – | – | – | – | 0.005 µM | – | –
Cc1ccc(NC(=O)c2ccc(CN3CCN(C)CC3)cc2)cc1Nc1nccc(-c2cccnc2)n1 [IMATINIB] | Active | – | – | – | > 5 µM | – | Activity [3]: inactive; Activity [4]: Non-Toxic; Activity [5]: inactive
CS(=O)(=O)N1CCN(Cc2cc3nc(-c4cccc5[nH]ncc45)nc(N4CCOCC4)c3s2)CC1 [PICTILISIB] | – | – | – | – | 1.91 µM | – | –
